Among the data in ChEMBL document CHEMBL1124458, “Electrophilic derivatives of purines as irreversible inhibitors of A1 adenosine receptors” (J Med Chem, 1989) are Ki, inhibition and Ratio values, retold here.

The target of experiment [1] is T1, Adenosine receptor A1 (Bos taurus, UniProt P28190).
T1 sequence (P28190 whole entry): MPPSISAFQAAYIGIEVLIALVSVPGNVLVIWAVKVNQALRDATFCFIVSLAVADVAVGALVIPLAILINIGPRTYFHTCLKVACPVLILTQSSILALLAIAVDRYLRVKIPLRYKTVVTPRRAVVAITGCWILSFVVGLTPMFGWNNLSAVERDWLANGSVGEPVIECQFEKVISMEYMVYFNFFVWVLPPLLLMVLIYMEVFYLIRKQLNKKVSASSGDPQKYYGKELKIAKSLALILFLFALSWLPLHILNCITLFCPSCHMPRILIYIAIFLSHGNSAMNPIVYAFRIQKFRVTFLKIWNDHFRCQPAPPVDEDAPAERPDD
The experiment is described as follows: Affinity for Adenosine A1 receptor using [125I]APNEA in calf brain. Put shortly:
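Bovine cerebral cortex membranes were pretreated with adenosine deaminase (0.5 unit/mL, 20 min, 37 °C). Membranes (40 µg) were incubated with 125I-APNEA and competitor for 1 h at 37 °C. Separation was by dilution in cold Tris-HCl/MgCl2/EDTA buffer, pH 8.26, with 0.02% Chaps, then glass-filter filtration and gamma counting. Nonspecific binding was defined with 10⁻⁵ M (R)-PIA.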

Experiment [2] deals with T2, Adenosine receptor A1 (Rattus norvegicus) (UniProt P25099).
T2 sequence (whole entry): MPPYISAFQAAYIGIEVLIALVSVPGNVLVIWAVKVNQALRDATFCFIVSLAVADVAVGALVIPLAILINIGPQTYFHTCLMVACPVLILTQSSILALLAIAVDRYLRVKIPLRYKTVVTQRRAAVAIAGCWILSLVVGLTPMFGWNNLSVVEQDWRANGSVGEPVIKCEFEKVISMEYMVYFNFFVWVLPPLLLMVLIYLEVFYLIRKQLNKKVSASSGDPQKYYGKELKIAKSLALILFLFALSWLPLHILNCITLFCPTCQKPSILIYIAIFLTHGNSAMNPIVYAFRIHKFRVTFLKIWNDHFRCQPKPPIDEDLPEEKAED
Put plainly: Percentage inhibition of [125I]APNEA binding to adenosine A1 receptor from rat brain after 45 min incubation at 500 nM. The procedure, abridged:
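Adenosine deaminase-treated rat cerebral cortex membranes were exposed to the ligand for 45 min at 37 °C. They were washed three times, held in buffer with 10⁻⁴ M IBMX for 18 h at 25 °C, washed and re-treated with deaminase. Residual sites were measured by 125I-APNEA saturation (0.1–2.5 nM) against untreated membranes carried through the same procedure.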

Experiment [3] addresses T3, Adenosine receptor A1 (Rattus norvegicus, UniProt P25099).
T3 sequence (P25099 whole entry): T2 sequence (whole entry)
Put plainly: Affinity for A1 adenosine receptor using [3H]-N6 -(phenylisopropyl)-adenosine (R)-[3H]-PIA in rat brain. The experiment is classed as tissue-based. The procedure, abridged:
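Rat cerebral cortex membranes pretreated with adenosine deaminase (0.5 unit/mL, 20 min, 37 °C). Competition against 1 nM (R)-[3H]PIA over a range of ligand concentrations, in triplicate, in at least three experiments. […] For irreversible ligands the value is an apparent Ki.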

The target of experiment [4] is T3, Adenosine receptor A1. The experiment is described as follows: Affinity for adenosine A1 receptor using [3H]-N6 -(phenylisopropyl)-adenosine (R)-[3H]-PIA in rat brain. The experiment is classed as tissue-based. Put shortly: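 Rat cerebral cortex membranes were incubated with 1 nM (R)-[3H]PIA and a range of competitor concentrations. Each point was run in triplicate, in at least three separate experiments.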

Experiment [5] deals with T4, Adenosine receptors; A1 & A2 (Rattus norvegicus) (UniProt P29276+P25099+P30543). Put plainly: Selectivity ratio between Ki for adenosine A2 and A1 receptors. The experiment is classed as protein assay.
The target in experiment [6] is T5, Adenosine A2 receptor (Rattus norvegicus, UniProt P29276+P30543). The experiment is described as follows: Inhibitory affinity for adenosine A2 receptor using [3H]N-ethyladenosine-5'-uronamide. The experiment is classed as protein assay.
For experiment [7], the target named is T2, Adenosine receptor A1 (Rattus norvegicus). The experiment is described as follows: Percentage inhibition of [125I]APNEA binding to Adenosine A1 receptor from rat brain after 45 min incubation at 10 nM. The procedure, abridged:
(§1)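 Rat cerebral cortex membranes pretreated with adenosine deaminase (0.5 unit/mL, 20 min, 37 °C). Incubated with ligand at the stated concentration for 45 min at 37 °C, then washed three times in Tris/MgCl2/EDTA buffer pH 8.26 with 0.02% Chaps. Then 10⁻⁴ M IBMX for 18 h at 25 °C, washed twice and deaminase-treated again. Untreated membranes went through every step as controls.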

Experiment [8] concerns the target T5, Adenosine A2 receptor. The experiment is described as follows: Inhibition of [3H]N-ethyladenosine-5'-uronamide binding to Adenosine A2 receptor of rat striatal membrane.
In experiment [9] the target is T2, Adenosine receptor A1 (Rattus norvegicus). The experiment is described as follows: (§2) Percentage inhibition of [125I]APNEA binding to adenosine A1 receptor from rat brain after 45 min incubation at 1 nM. The procedure, abridged: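 Rat cerebral cortex membranes, pretreated with adenosine deaminase (0.5 unit/mL, 20 min, 37 °C), incubated with ligand 45 min at 37 °C. Washed three times in Tris/MgCl2/EDTA buffer pH 8.26 with 0.02% Chaps, then 10⁻⁴ M IBMX 18 h at 25 °C to strip reversible ligand. Washed, deaminase-treated again, then 125I-APNEA saturation binding (0.1–2.5 nM; nonspecific 10⁻⁵ M R-PIA). Inhibition is relative to untreated membranes carried through the same steps.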

For experiment [10] the target is unchanged. The experiment is described as follows: Percentage inhibition of [125I]APNEA binding to adenosine A1 receptor from rat brain after 45 min incubation at 10 nM. The procedure, abridged: as §1
Experiment [11] concerns the target T4, Adenosine receptors; A1 & A2 (Rattus norvegicus). Put plainly: Relative affinities for Adenosine A2 and Adenosine A1 receptors. The experiment is classed as protein assay.
Experiment [12] has as its target T2, Adenosine receptor A1 (Rattus norvegicus). Described as §2. Put shortly:
as §1
The source holds these as a separate data set.

On to `CCCn1c(=O)c2nc(-c3ccc(OCC(=O)NCC=O)cc3)[nH]c2n(CCC)c1=O`, for which the Ki worked out at 3.17 nM at Adenosine receptor A1 [1] and 266 nM on Adenosine receptor A1 [3]. This molecule registered an inhibition in [2] of 0%.

Consider `O=C(Cc1ccc(NC(=O)Cc2ccc(Nc3ncnc4c3ncn4C3O[C@H](CO)[C@@H](O)[C@H]3O)cc2)cc1)NCC/N=C(\S)Nc1ccc(S(=O)(=O)[O-])cc1.[Na+]` (stereo not given in full), for which the Ki stood at 51.1 nM on Adenosine receptor A1 [4] and 70 nM at Adenosine A2 receptor [6]. The Ratio in experiment [5] came to 1.37.

`O=C(Cc1ccc(NC(=O)Cc2ccc(Nc3ncnc4c3ncn4C3O[C@H](CO)[C@@H](O)[C@H]3O)cc2)cc1)NCC/N=C(\S)Nc1ccc(N=C=S)cc1` (stereo not given in full): the inhibition in experiment [7] is more than 80%; in experiment [9], 39%; in experiment [10], more than 80%. The molecule also came in with a Ki on Adenosine A2 receptor [8] of 191 nM.

Consider `O=C(Cc1ccc(NC(=O)Cc2ccc(Nc3ncnc4c3ncn4C3O[C@H](CO)[C@@H](O)[C@H]3O)cc2)cc1)NCC/N=C(\S)Nc1cccc(N=C=S)c1` (stereo not given in full), for which the inhibition in [7] was more than 90%; in experiment [12] it was 62%; in experiment [10] it was more than 90%. Further, the Ratio in experiment [11] stood at 203. The molecule further yielded a Ki on Adenosine A2 receptor [8] of 176 nM.

As a reminder, the Ki is a dissociation constant, usually derived from enzyme kinetics or from competition with a known ligand. For orientation: inhibition means the share of the control response that was lost under treatment. Higher therefore signals a response far below the control.
